Calls of active or inactive are those of the source. No cut-off for these calls is given here.
How the values were obtained:
[1] = molecular target: DNA ligase 1 (Homo sapiens) (UniProt P18858); test: Inhibition of human Lig1 at 10 uM using double strand nicked DNA as substrate after 30 mins in presence of ATP by acrylamide-based fluorescence-assay
How it was run: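 Cy3-labelled nicked duplex (52-mer annealed to 25- and 27-mers; 1 pmol) with purified hLigI (0.2 pmol) in 50 mM Tris-Cl pH 7.5, 10 mM MgCl2, 0.25 mg/mL BSA, 100 mM NaCl, 500 µM ATP. Compound at 10 μM; 30 min at 37 °C. Stopped with formamide/EDTA; ligated and unligated strands separated on 7 M urea/12% denaturing gel. Triplicate.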

[2] = tested on: MDA-MB-231; test: Antiproliferative activity against human MDA-MB-231 cells at 10 uM after 48 hrs by MTT assay; assay type: functional, cell-based
How it was run: (§1)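 Cells seeded and allowed to adhere overnight, then given compound from 10 mM DMSO stock; DMSO alone as vehicle control. Grown 48 h, MTT (5 mg/ml) added for 3 h, formazan dissolved in DMSO, absorbance read at 590 nm. % inhibition = (A control − A treated)/A control × 100; three independent biological replicates. Single-point screen at 10 μM; IC50 from three independent experiments.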

[3] = tested on: HeLa; test: Antiproliferative activity against human HeLa cells at 10 uM after 48 hrs by MTT assay; assay type: functional, cell-based; how it was run: as §1
[4] = tested on: DLD-1; test: Antiproliferative activity against human DLD1 cells at 10 uM after 48 hrs by MTT assay; assay type: functional, cell-based; how it was run: as §1
[5] = tested on: HepG2; test: Antiproliferative activity against human HepG2 cells at 10 uM after 48 hrs by MTT assay; assay type: functional, cell-based; how it was run: as §1
[6] = tested on: 4T1 (Mus musculus); test: Antiproliferative activity against mouse 4T1 cells at 10 uM after 48 hrs by MTT assay

DNA ligase 1 (Homo sapiens), sequence (P18858 whole entry): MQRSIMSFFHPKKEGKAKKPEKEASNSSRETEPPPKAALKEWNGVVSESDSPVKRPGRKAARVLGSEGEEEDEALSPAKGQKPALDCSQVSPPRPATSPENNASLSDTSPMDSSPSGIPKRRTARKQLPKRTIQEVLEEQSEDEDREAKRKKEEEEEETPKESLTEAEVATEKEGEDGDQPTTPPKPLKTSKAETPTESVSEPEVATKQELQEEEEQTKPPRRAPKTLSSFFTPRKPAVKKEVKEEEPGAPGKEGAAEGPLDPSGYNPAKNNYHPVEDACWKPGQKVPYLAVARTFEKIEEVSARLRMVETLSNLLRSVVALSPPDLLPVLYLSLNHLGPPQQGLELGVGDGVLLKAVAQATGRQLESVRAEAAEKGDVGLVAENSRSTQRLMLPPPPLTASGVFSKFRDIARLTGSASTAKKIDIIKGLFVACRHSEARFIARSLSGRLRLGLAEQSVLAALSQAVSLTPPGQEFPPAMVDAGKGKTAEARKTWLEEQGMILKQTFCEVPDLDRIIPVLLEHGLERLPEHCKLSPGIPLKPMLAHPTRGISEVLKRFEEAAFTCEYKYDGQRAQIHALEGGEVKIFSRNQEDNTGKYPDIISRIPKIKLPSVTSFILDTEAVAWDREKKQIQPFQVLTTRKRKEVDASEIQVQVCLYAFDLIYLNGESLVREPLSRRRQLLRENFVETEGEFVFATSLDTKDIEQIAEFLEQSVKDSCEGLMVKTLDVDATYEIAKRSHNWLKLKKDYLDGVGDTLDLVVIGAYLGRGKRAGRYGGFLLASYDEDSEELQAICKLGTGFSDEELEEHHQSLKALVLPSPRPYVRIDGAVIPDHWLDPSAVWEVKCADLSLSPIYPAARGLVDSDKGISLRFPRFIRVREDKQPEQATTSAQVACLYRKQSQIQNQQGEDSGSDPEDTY

Structure (SMILES)	inhibition [1]	other results
COc1ccc2[nH]c(C)c(C3C(C#N)=C(N)Oc4c3cc(/C=C/C(=O)c3ccc(C)cc3)cc4C(C)(C)C)c2c1 (configuration not stated)	> 45%	
Cc1ccc(C(=O)/C=C/c2cc3c(c(C(C)(C)C)c2)OC(N)=C(C#N)C3c2c(C)[nH]c3ccc(Cl)cc23)cc1 (configuration not stated)	> 50%	
Cc1[nH]c2ccccc2c1C1C(C#N)=C(N)Oc2c1cc(/C=C/C(=O)c1ccc(Cl)cc1)cc2C(C)(C)C (configuration not stated)	> 50%	
COc1cc(C(=O)/C=C/c2cc3c(c(C(C)(C)C)c2)OC(N)=C(C#N)C3c2c(C)[nH]c3ccccc23)cc(OC)c1OC (configuration not stated)	< 20%	
CCC(C)c1cc(/C=C/C(=O)c2cc(OC)c(OC)c(OC)c2)cc2c1OC(N)=C(C#N)C2c1c(C)[nH]c2ccccc12 (configuration not stated)	< 20%	
Cc1cc(/C=C/C(=O)c2cccs2)cc2c1OC(N)=C(C#N)C2c1c(C)[nH]c2ccccc12 (configuration not stated)	> 45%	Activity [2]: Active; Activity [3]: Active; Activity [4]: Active; Activity [5]: Active; Activity [6]: Active
COc1ccc(C(=O)/C=C/c2cc3c(c(C(C)(C)C)c2)OC(N)=C(C#N)C3c2c(C)[nH]c3ccccc23)cc1 (configuration not stated)	< 20%	

From ChEMBL document CHEMBL4138186, “Synthesis and bio-evaluation of indole-chalcone based benzopyrans as promising antiligase and antiproliferative agents” (Eur J Med Chem, 2018)
